18 molecules from ChEMBL document CHEMBL2062481 (J Med Chem, 2012) can be followed below.

The nature of data set [1]: 1-octanol-phosphate buffer distribution coefficient, log D of the compound at 1 uM after 2 hrs by shake flask method at pH 7.4. The format is physicochemical. Summed up:
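Phosphate buffer (0.1 M, pH 7.4) and 1-octanol were mutually pre-saturated. Analyte at 1 μM in buffer was overlaid with octanol at two volume ratios chosen by lipophilicity class, three wells per ratio. Plates were shaken 2 h at 25 °C and centrifuged, and the aqueous phase was quantified by LC-MS. Results were accepted if the two ratio means agreed within 0.1 unit.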

The nature of data set [2]: AUC (0 to 24 hrs) in C3H/HeN mouse urine at 25 mg/kg, iv administered as single dose. Set-up: time < 24 hr, dose 25 mg/kg, route intravenous. The format is ADME, organism-based. The procedure, abridged:
(§1)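 Female C3H/HeN mice (19–25 g) received a single tail-vein iv dose in 100 μL PBS. Blood and urine (10 μL) were sampled at 6 and 30 min and at 1, 2, 4, 6 and 8 h. Samples were methanol-precipitated, centrifuged and quantified by LC-MS. n = 4.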

A short description of data set [3]: AUC (0 to 24 hrs) in C3H/HeN mouse plasma at 25 mg/kg, iv administered as single dose. The format is ADME, organism-based. Set-up: time < 24 hr, dose 25 mg/kg, route intravenous. Summed up: as §1
Data set [4] can be described thus: AUC (0 to 24 hrs) in C3H/HeN mouse plasma at 5 mg/kg, iv administered as single dose. The format is ADME, organism-based. Set-up: time < 24 hr, dose 5 mg/kg, route intravenous. Summed up: as §1
Data set [5] in a line: AUC (0 to 24 hrs) in C3H/HeN mouse urine at 1 mg/kg, iv administered as single dose. Type of data set: ADME, organism-based. Set-up: time < 24 hr, dose 1 mg/kg, route intravenous. Summed up: as §1
Data set [6] can be described thus: AUC (0 to 24 hrs) in C3H/HeN mouse plasma at 1 mg/kg, iv administered as single dose. Type of data set: ADME, organism-based. Set-up: time < 24 hr, dose 1 mg/kg, route intravenous. The procedure, abridged:
as §1

A short description of data set [7]: AUC (0 to 24 hrs) in C3H/HeN mouse urine at 0.05 mg/kg, iv administered as single dose. The format is ADME, organism-based. Set-up: time < 24 hr, dose 0.05 mg/kg, route intravenous. Summed up: as §1
Data set [8] can be described thus: AUC (0 to 24 hrs) in C3H/HeN mouse plasma at 0.05 mg/kg, iv administered as single dose. Type of data set: ADME, organism-based. Set-up: time < 24 hr, dose 0.05 mg/kg, route intravenous. Summed up:
as §1

For the molecule `O=C(O)c1ccc(-c2ccc(O[C@H]3O[C@H](CO)[C@@H](O)[C@H](O)[C@@H]3O)c(Cl)c2)cc1`, in data set [1], the logD at 2 h, 1 µM was -0.8.

Molecule `OC[C@H]1O[C@H](Oc2ccc(-n3ccc4ccccc43)cc2Cl)[C@@H](O)[C@@H](O)[C@@H]1O` came in with a logD at 2 h, 1 µM in data set [1] of 1.8. In addition, the AUC(0-t) at 24 h came to 19.3 µg·h/mL in data set [2] and 8.2 µg·h/mL in data set [3].

For the molecule `O=[N+]([O-])c1ccc2c(ccn2-c2ccc(O[C@H]3O[C@H](CO)[C@@H](O)[C@H](O)[C@@H]3O)c(Cl)c2)c1`, the pH-dependent lipophilicity (logD) at 2 h, 1 µM in data set [1] was found to be 1.8. Also, the AUC(0-t) at 24 h in data set [4] turned out to be 2.3 µg·h/mL.

As for `COc1ccc2c(ccn2-c2ccc(O[C@H]3O[C@H](CO)[C@@H](O)[C@H](O)[C@@H]3O)c(Cl)c2)c1`, the logD at 2 h, 1 µM in data set [1] is 3.

Molecule `OC[C@H]1O[C@H](Oc2ccc(-n3ccc4c(OCc5ccccc5)cccc43)cc2Cl)[C@@H](O)[C@@H](O)[C@@H]1O` gave a logD at 2 h, 1 µM in data set [1] of 2.7.

In the case of `OC[C@H]1O[C@H](Oc2ccc(-n3ccc4ccccc43)cc2F)[C@@H](O)[C@@H](O)[C@@H]1O`, the logD at 2 h, 1 µM in data set [1] came out at 2.4.

For `O=[N+]([O-])c1ccc2c(ccn2-c2ccc(O[C@H]3O[C@H](CO)[C@@H](O)[C@H](O)[C@@H]3O)c(F)c2)c1`, the logD at 2 h, 1 µM in data set [1] amounted to 1.9.

In turn, `COC(=O)c1ccc2c(ccn2-c2ccc(O[C@H]3O[C@H](CO)[C@@H](O)[C@H](O)[C@@H]3O)c(Cl)c2)c1` came in with a log distribution coefficient (logD) at 2 h, 1 µM in data set [1] of 2.8.

For the molecule `O=C(O)c1ccc2c(ccn2-c2ccc(O[C@H]3O[C@H](CO)[C@@H](O)[C@H](O)[C@@H]3O)c(Cl)c2)c1`, in data set [1], the logD at 2 h, 1 µM amounted to 1.1.

In data set [1], `CS(=O)(=O)Nc1ccc2c(ccn2-c2ccc(O[C@H]3O[C@H](CO)[C@@H](O)[C@H](O)[C@@H]3O)c(Cl)c2)c1` returned a logD at 2 h, 1 µM of 1.8.

Turning to `OC[C@H]1O[C@H](Oc2ccc(-n3ccc4cc(Cl)cnc43)cc2Cl)[C@@H](O)[C@@H](O)[C@@H]1O`, in data set [1], the logD at 2 h, 1 µM is 3.4.

As to `N#Cc1cnc2c(ccn2-c2ccc(O[C@H]3O[C@H](CO)[C@@H](O)[C@H](O)[C@@H]3O)c(Cl)c2)c1`, in data set [1], the logD at 2 h, 1 µM was 1.6.

In the case of `O=[N+]([O-])c1ccc2c(c1)CCN2c1ccc(O[C@H]2O[C@H](CO)[C@@H](O)[C@H](O)[C@@H]2O)cc1`, the figures for the AUC(0-t) at 24 h in data set [5] and in data set [6] were 586 µg·h/mL and 2.2 µg·h/mL, respectively. The molecule also came in with a logD at 2 h, 1 µM in data set [1] of 1.9.

For the molecule `OC[C@H]1O[C@H](Oc2ccc(N3CCc4ccccc43)cc2)[C@@H](O)[C@@H](O)[C@@H]1O`, in data set [1], the logD at 2 h, 1 µM was found to be 2.3.

For the molecule `O=[N+]([O-])c1ccc2c(c1)CCN2c1ccc(O[C@H]2O[C@H](CO)[C@@H](O)[C@H](O)[C@@H]2O)c(Cl)c1`, the values for the AUC(0-t) at 24 h in data set [7] and in data set [8] were 33.4 µg·h/mL and 3.5 µg·h/mL, respectively. The logD at 2 h, 1 µM in data set [1] was 1.9.

In the case of `OC[C@H]1O[C@H](Oc2ccc(N3CCc4ccccc43)cc2Cl)[C@@H](O)[C@@H](O)[C@@H]1O`, the logD at 2 h, 1 µM in data set [1] was found to be 2.8.

As to `OC[C@H]1O[C@H](Oc2ccc(-c3cnc4[nH]ccc4c3)cc2Cl)[C@@H](O)[C@@H](O)[C@@H]1O`, the logD at 2 h, 1 µM in data set [1] was 3.2.

As to `Cn1cnc2cc(-c3ccc(O[C@H]4O[C@H](CO)[C@@H](O)[C@H](O)[C@@H]4O)c(Cl)c3)cnc21`, the logD at 2 h, 1 µM in data set [1] was determined as 1.3.
